Assay results: ChEMBL document CHEMBL1130262, “Peptidomimetic inhibitors of the human cytomegalovirus protease” (J Med Chem, 1997)

Legend:
Chymotrypsinogen A = Chymotrypsinogen A (Bos taurus, UniProt P00766); assay: Activity against serine protease bovine pancreatic Alpha-Chymotrypsinogen (BPC)
How it was run: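 Colorimetric assay with bovine pancreatic α-chymotrypsin ([…], as printed) and 100 μM Succ-AAPF-pNA. Inhibitor at 300–0.06 μM, preincubated with enzyme 1 h at 30 °C. Substrate then added and hydrolysis run to ~30% conversion, read as pNA absorbance.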

Cathepsin B = Cathepsin B (Homo sapiens, UniProt P07858); assay: Activity against serine protease human liver Cathepsin B (cat-B )
How it was run: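 Human liver cathepsin B, 5 nM, with the stock enzyme activated in 20 mM TCEP before use. Inhibitor at 300–0.06 μM, preincubated 1 h at 30 °C. Then 30 μM Z-FR-pNA added, hydrolysis to ~30% conversion, pNA absorbance read.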

Neutrophil elastase = biological target: T1, Neutrophil elastase (Homo sapiens, UniProt P08246); assay: Binding affinity for human leukocyte elastase(HLE) serine protease
T1 sequence (P08246 whole entry): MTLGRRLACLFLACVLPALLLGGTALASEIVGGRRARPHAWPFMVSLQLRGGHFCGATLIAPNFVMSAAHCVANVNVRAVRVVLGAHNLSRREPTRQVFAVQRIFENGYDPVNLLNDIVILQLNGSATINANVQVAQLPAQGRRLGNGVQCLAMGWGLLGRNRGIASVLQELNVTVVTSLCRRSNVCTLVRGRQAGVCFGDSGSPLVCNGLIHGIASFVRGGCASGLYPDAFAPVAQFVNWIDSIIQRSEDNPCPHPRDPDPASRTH
How it was run: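 Human leukocyte elastase at 8 nM with 133 μM Succ-AAV-pNA. Inhibitor at 300–0.06 μM, preincubated with enzyme 1 h at 30 °C. Substrate hydrolysis run to ~30% conversion and read by absorbance.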

IC50 (Chymotrypsinogen A)	IC50 (Cathepsin B)	IC50 (Neutrophil elastase)	SMILES
> 75 µM	> 300 µM	> 300 µM	CN(C)C(=O)C[C@H](NC(=O)[C@@H](NC(=O)CC(C)(C)C)C(C)(C)C)C(=O)N[C@H]1CN(OCc2ccccc2)C1=O
> 300 µM	> 300 µM	183 µM	CC(NC(=O)[C@H](CC(=O)N(C)C)NC(=O)[C@@H](NC(=O)CC(C)(C)C)C(C)(C)C)C(=O)c1nc2ccccc2o1 (stereo partly specified)
> 300 µM	59 µM	> 300 µM	CC(NC(=O)[C@H](CC(=O)N(C)C)NC(=O)[C@@H](NC(=O)CC(C)(C)C)C(C)(C)C)C(=O)c1nc2ncccc2o1 (stereo partly specified)
> 300 µM	> 300 µM	> 300 µM	Cc1cccc2oc(C(=O)C(C)NC(=O)[C@H](CC(=O)N(C)C)NC(=O)[C@@H](NC(=O)CC(C)(C)C)C(C)(C)C)nc12 (stereo partly specified)
> 300 µM	19 µM	> 300 µM	CC(NC(=O)[C@H](CC(=O)N(C)C)NC(=O)[C@@H](NC(=O)CC(C)(C)C)C(C)(C)C)C(=O)c1nc2ccccc2s1 (stereo partly specified)
> 300 µM	> 300 µM	> 300 µM	Cc1ccc2oc(C(=O)C(C)NC(=O)[C@H](CC(=O)N(C)C)NC(=O)[C@@H](NC(=O)CC(C)(C)C)C(C)(C)C)nc2c1 (stereo partly specified)
> 300 µM	> 300 µM	> 300 µM	Cc1cccc2nc(C(=O)C(C)NC(=O)[C@H](CC(=O)N(C)C)NC(=O)[C@@H](NC(=O)CC(C)(C)C)C(C)(C)C)oc12 (stereo partly specified)
14 µM	> 300 µM	> 300 µM	CC(NC(=O)[C@H](CC(=O)N(C)C)NC(=O)[C@@H](NC(=O)CC(C)(C)C)C(C)(C)C)C(=O)C(F)(F)C(F)(F)F (stereo partly specified)
> 300 µM	> 300 µM	> 300 µM	C[C@H](NC(=O)[C@H](CC(=O)N(C)C)NC(=O)[C@@H](NC(=O)CC(C)(C)C)C(C)(C)C)C(=O)C(F)(F)F
> 300 µM	> 300 µM	> 300 µM	C[C@H](NC(=O)[C@H](CC(=O)N(C)C)NC(=O)[C@@H](NC(=O)CC(C)(C)C)C(C)(C)C)C(=O)C(F)(F)C(=O)NCc1ccccc1
> 300 µM	> 300 µM	> 300 µM	CC(NC(=O)[C@H](CC(=O)N(C)C)NC(=O)[C@@H](NC(=O)CC(C)(C)C)C(C)(C)C)C(=O)C(=O)NCc1ccccc1 (stereo partly specified)
> 300 µM	225 µM	> 300 µM	Cc1ccc2nc(C(=O)C(C)NC(=O)[C@H](CC(=O)N(C)C)NC(=O)[C@@H](NC(=O)CC(C)(C)C)C(C)(C)C)oc2c1 (stereo partly specified)
